Results from ChEMBL document CHEMBL1955721, “Syntheses and cellular investigations of 17(3)-, 15(2)-, and 13(1)-amino acid derivatives of chlorin e(6)” (J Med Chem, 2011).

Key:
HEp-2 [1] = test: Cytotoxicity against human Hep2 cells under dark condition after 18 hrs by celltiter blue assay; assay type: functional, cell-based; settings: HEp-2, 18 h
Outline: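 HEp2 cells (passages 4–15) plated 7500/well and grown 48 h. Two-fold serial dilutions from 400 to 50 µM applied for 18 h in the dark. Medium replaced, then CellTiter Blue added and incubated 4 h. Untreated cells taken as 100% viable, 0.2% saponin-treated as 0%.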

HEp-2 [2] = test: Cytotoxicity against human Hep2 cells after overnight incubation followed by cells irradiated with 1 J/cm'2 light for 20 mins measured after overnight incubation by celltiter blue assay; assay type: functional, cell-based; settings: HEp-2, light or radiation study
Outline: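 HEp2 cells in 50:50 DMEM:AMEM with 5% FBS, passages 4–15, plated 7500/well and grown 48 h. Loaded overnight at 6.25–100 µM. Medium then swapped for one with 50 mM HEPES pH 7.2. Irradiated 20 min with a 100 W halogen lamp through a 610 nm long-pass filter (~1 J/cm2), IR cut by 10 mm water, plate on ice-water. Incubated overnight at 37 °C, then CellTiter Blue viability read.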

HEp-2 [3] = test: Ratio of IC50 for cytotoxicity against human Hep2 cells under dark condition to IC50 for human Hep2 cells in presence of 1 J/cm'2 light; assay type: functional
[4] = Drug uptake in human Hep2 cell lysosomes at 10 uM after 18 hrs by fluorescence microscopic analysis; assay type: ADME, cell-based, Lysosome; settings: hep-2, 18 h
Outline: (§1)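 HEp2 cells grown 48 h on glass-bottom wells, then exposed to 10 µM compound for 18 h. Co-stained 30 min at 37 °C with LysoSensor Green 50 nM, MitoTracker Green 250 nM, ER Tracker Blue/White 100 nM or BODIPY FL C5 ceramide. Washed three times with PBS. Organelle sites scored by fluorescence overlay microscopy as major or minor.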

[5] = Drug uptake in human Hep2 cell endoplasmic reticulum at 10 uM after 18 hrs by fluorescence microscopic analysis; assay type: ADME, cell-based; settings: hep-2, 18 h; outline: as §1
[6] = Drug uptake in human Hep2 cell golgi at 10 uM after 18 hrs by fluorescence microscopic analysis; assay type: ADME, cell-based; settings: hep-2, 18 h; outline: as §1
[7] = Drug uptake in human Hep2 cell mitochondria at 10 uM after 18 hrs by fluorescence microscopic analysis; assay type: ADME; settings: hep-2, 18 h; outline: as §1
HEp-2 [8] = test: Drug uptake in human Hep2 cells at 10 uM measured up to 25 hrs by […]; assay type: ADME, cell-based; settings: hep-2, 24 h, in the assay text read “24 hrs” for “25 hrs”
Outline: (§2)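 HEp2 cells plated 7500/well and grown 48 h. Given 10 µM compound (final DMSO ≤1%, Cremophor 0.1%) for 0, 1, 2, 4, 8, 12 and 24 h. Washed with PBS and lysed in 0.25% Triton X-100. Intracellular compound read by intrinsic fluorescence (ex 355/em 650 nm) in a plate reader and normalized to cell number by CyQuant.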

HEp-2 [9] = test: Drug uptake in human Hep2 cells at 10 uM after 24 hrs by fluorescence microscopic analysis relative to chlorin e6; assay type: ADME, cell-based; settings: hep-2, 24 h; outline: as §2

| SMILES | Drug uptake [4] | Drug uptake [5] | Drug uptake [6] | Drug uptake [7] | Drug uptake (HEp-2 [8]) | fold change (FC) (HEp-2 [9]) | IC50 (HEp-2 [1]) [µM] | IC50 (HEp-2 [2]) [µM] | Ratio IC50 (HEp-2 [3]) |
| --- | --- | --- | --- | --- | --- | --- | --- | --- | --- |
| C=Cc1c(C)c2cc3nc(c(CC(=O)N[C@@H](CCCCN)C(=O)OC)c4[nH]c(cc5nc(cc1[nH]2)C(C)=C5CC)c(C)c4C(=O)OC)[C@@H](CCC(=O)OC)[C@@H]3C | Active | Active | Active | Not Active |  | 18 | > 400 | 28.8 | >13.9 |
| C=Cc1c(C)c2cc3nc(c(CC(=O)OC)c4[nH]c(cc5nc(cc1[nH]2)C(C)=C5CC)c(C)c4C(=O)N[C@@H](CC(=O)O)C(=O)O)[C@@H](CCC(=O)OC)[C@@H]3C | Active | Active | Active | Active | Active |  | 285 | 0.61 | 466.6 |
| C=Cc1c(C)c2cc3nc(c(CC(=O)OC)c4[nH]c(cc5nc(cc1[nH]2)C(C)=C5CC)c(C)c4C(=O)NCCC(=O)N[C@@H](CC(=O)O)C(=O)O)[C@@H](CCC(=O)OC)[C@@H]3C | Active | Active | Active | Not Active | Active |  | 384 | 0.82 | 468.2 |
| C=Cc1c(C)c2cc3nc(c(CC(=O)OC)c4[nH]c(cc5nc(cc1[nH]2)C(C)=C5CC)c(C)c4C(=O)NCCNC(=O)[C@@H](N)CCCCN)[C@@H](CCC(=O)OC)[C@@H]3C | Active | Active | Active | Not Active | Active |  | 268 | 1.34 | 200.3 |
| C=Cc1c(C)c2cc3nc(c(CC(=O)O)c4[nH]c(cc5nc(cc1[nH]2)C(C)=C5CC)c(C)c4C(=O)O)[C@@H](CCC(=O)O)[C@@H]3C [CHLORIN E6] | Active | Active | Not Active | Not Active | Active |  | > 400 | 20.8 | >19.2 |

The next lines start with results.

| Drug uptake [4] | Drug uptake [5] | Drug uptake [6] | Drug uptake [7] | Drug uptake (HEp-2 [8]) | fold change (FC) (HEp-2 [9]) | SMILES | IC50 (HEp-2 [1]) [µM] | IC50 (HEp-2 [2]) [µM] | Ratio IC50 (HEp-2 [3]) |
| --- | --- | --- | --- | --- | --- | --- | --- | --- | --- |
| Active | Active | Active | Not Active | Active |  | C=Cc1c(C)c2cc3nc(c(CC(=O)OC)c4[nH]c(cc5nc(cc1[nH]2)C(C)=C5CC)c(C)c4C(=O)OC)[C@@H](CCC(=O)N[C@@H](CCCCN)C(=O)OC)[C@@H]3C | > 400 | 26.2 | >15.3 |
| Active | Active | Not Active | Active | Active |  | C=Cc1c(C)c2cc3nc(c(CC(=O)N[C@@H](CC(=O)O)C(=O)O)c4[nH]c(cc5nc(cc1[nH]2)C(C)=C5CC)c(C)c4C(=O)OC)[C@@H](CCC(=O)OC)[C@@H]3C | 373 | 4 | 93.4 |
